Assay results: ChEMBL document CHEMBL4219038, “1-Thiazol-2-yl-N-3-methyl-1H-pyrozole-5-carboxylic acid derivatives as antitumor agents” (Bioorg Med Chem Lett, 2017)
Calls of active or inactive are those of the source. The calls are words filed in the database; no cut-off is given here.

Each molecule was assayed on HCT-116 (assay: Cell cycle arrest in human HCT116 cells assessed as reduction in cell levels at S-phase at 0.001 to 10 uM after 24 hrs EdU-staining based high content imaging analysis). Settings: not given.
Type: functional
Procedure, shortened: (§1)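 HCT-116 cells plated on poly-lysine-coated plates overnight, then treated 24 h with compound (DMSO stock diluted into McCoy's medium with 10% FBS). EdU labelling of newly synthesized DNA, 4% formaldehyde fixation, then high-content imaging in three fluorescent channels for total cell count, DNA content and S-phase cells. Means of three biological replicates, SEM.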

Compound	Activity
Cc1nn(-c2nc(-c3ccc(Cl)c(Cl)c3)c(SC(C)C)s2)c(C(=O)O)c1-c1cnccn1	Active
CC(=O)Nc1ccc(-c2c(C)nn(-c3nc(-c4ccc(Cl)c(Cl)c4)c(SC(C)C)s3)c2C(=O)O)cc1	inactive

What follows are molecules tested on HCT-116 (assay: Cell cycle arrest in human HCT116 cells assessed as reduction in cell levels at M-phase at 0.001 to 10 uM after 24 hrs by EdU-staining based high content imaging analysis). Settings: not given.
Type: functional
Procedure, shortened: as §1

Compound	Activity
CC(=O)Nc1ccc(-c2c(C)nn(-c3nc(-c4ccc(Cl)c(Cl)c4)c(SC(C)C)s3)c2C(=O)O)cc1	inactive

The molecules below were run on HCT-116 (assay: Cell cycle arrest in human HCT116 cells assessed as accumulation at G0/G1 phase at 0.001 to 10 uM after 24 hrs by EdU-staining based high content imaging analysis). Settings: not given.
Type: functional
Procedure, shortened: as §1

Compound	Activity
CC(=O)Nc1ccc(-c2c(C)nn(-c3nc(-c4ccc(Cl)c(Cl)c4)c(SC(C)C)s3)c2C(=O)O)cc1	inactive

These molecules were tested on HCT-116 (assay: Cell cycle arrest in human HCT116 cells assessed as reduction in cell levels at S/G2 phase at 0.001 to 10 uM after 24 hrs by EdU-staining based high content imaging analysis). Settings: not given.
Type: functional
Procedure, shortened: as §1

Compound	Activity
CC(=O)Nc1ccc(-c2c(C)nn(-c3nc(-c4ccc(Cl)c(Cl)c4)c(SC(C)C)s3)c2C(=O)O)cc1	inactive

The molecules below were run on BJAB (assay: Antiproliferative activity against human BJAB cells after 4 days). Settings: Homo sapiens, BJAB, 96 h.
Type: functional, cell-based

Compound	IC50 [µM]
O=C(O)/C(Cc1ccccc1[N+](=O)[O-])=N\Nc1nc(-c2ccc(Cl)c(Cl)c2)cs1	20

Same assay, conditions: Homo sapiens, BJAB, 96 h; read-out: EC50

Compound	EC50 [µM]
Cc1nn(-c2nc(-c3ccc(Cl)c(Cl)c3)c(SC(C)C)s2)c(C(=O)O)c1-c1cncc(C#N)c1	20
Cc1nn(-c2nc(-c3ccc(Cl)c(Cl)c3)c(SC(C)C)s2)c(C(=O)O)c1-c1ccccc1C(F)(F)F	5.2
Cc1nn(-c2nc(-c3ccc(Cl)c(Cl)c3)c(SC(C)C)s2)c(C(=O)O)c1-c1cc(C(F)(F)F)cc(C(F)(F)F)c1	1.8
Cc1cc(-c2c(C)nn(-c3nc(-c4ccc(Cl)c(Cl)c4)c(SC(C)C)s3)c2C(=O)O)cc(C)n1	0.58
Cc1nn(-c2nc(-c3ccc(Cl)c(Cl)c3)c(SC(C)C)s2)c(C(=O)O)c1-c1cncnc1	22
COc1cc(C#N)cc(-c2c(C)nn(-c3nc(-c4ccc(Cl)c(Cl)c4)c(SC(C)C)s3)c2C(=O)O)c1	5.2
Cc1nn(-c2nc(-c3ccc(Cl)c(Cl)c3)c(SC(C)C)s2)c(C(=O)O)c1-c1ccccc1Cl	13.1
Cc1cc(C#N)cc(-c2c(C)nn(-c3nc(-c4ccc(Cl)c(Cl)c4)c(SC(C)C)s3)c2C(=O)O)c1	4.8
CCOc1ncccc1-c1c(C)nn(-c2nc(-c3ccc(Cl)c(Cl)c3)c(SC(C)C)s2)c1C(=O)O	11
COc1ccc(-c2c(C)nn(-c3nc(-c4ccc(Cl)c(Cl)c4)c(SC(C)C)s3)c2C(=O)O)cc1	2.1
Cc1nn(-c2nc(-c3ccc(Cl)c(Cl)c3)c(SC(C)C)s2)c(C(=O)O)c1-c1cnn(C)c1	6.8
CNc1cc(-c2c(C)nn(-c3nc(-c4ccc(Cl)c(Cl)c4)c(SC(C)C)s3)c2C(=O)O)ccn1	18
COc1cc(-c2c(C)nn(-c3nc(-c4ccc(Cl)c(Cl)c4)c(SC(C)C)s3)c2C(=O)O)cc(C(F)(F)F)c1	1.38
Cc1nn(-c2nc(-c3ccc(Cl)c(Cl)c3)c(SC(C)C)s2)c(C(=O)O)c1-c1cccc(C(F)(F)F)c1	22
Cc1nn(-c2nc(-c3ccc(Cl)c(Cl)c3)c(SC(C)C)s2)c(C(=O)O)c1-c1ccc(C(F)(F)F)cc1	3.5
Cc1nn(-c2nc(-c3ccc(Cl)c(Cl)c3)c(SC(C)C)s2)c(C(=O)O)c1-c1cccc(F)c1	0.9
Cc1ccc(-c2c(C)nn(-c3nc(-c4ccc(Cl)c(Cl)c4)c(SC(C)C)s3)c2C(=O)O)cc1	3.8
Cc1nn(-c2nc(-c3ccc(Cl)c(Cl)c3)c(SC(C)C)s2)c(C(=O)O)c1-c1cccc(Cl)c1	13.6
CCSc1sc(-n2nc(C)c(Cc3ccccc3[N+](=O)[O-])c2C(=O)O)nc1-c1ccc(Cl)c(Cl)c1	59
COc1ccc(C)cc1-c1c(C)nn(-c2nc(-c3ccc(Cl)c(Cl)c3)c(SC(C)C)s2)c1C(=O)O	9.5
CCSc1sc(-n2nc(C)c(Cc3ccccc3[N+](=O)[O-])c2C(=O)OC)nc1-c1ccc(Cl)c(Cl)c1	106

Compound	EC50 [µM]
Cc1nn(-c2nc(-c3ccc(Cl)c(Cl)c3)c(SC(C)C)s2)c(C(=O)O)c1-c1ccccc1[N+](=O)[O-]	4.7
Cc1nn(-c2nc(-c3ccc(Cl)c(Cl)c3)c(SC(C)C)s2)c(C(=O)O)c1-c1cnccn1	14
COc1ccccc1-c1c(C)nn(-c2nc(-c3ccc(Cl)c(Cl)c3)c(SC(C)C)s2)c1C(=O)O	14.7
COc1cncc(-c2c(C)nn(-c3nc(-c4ccc(Cl)c(Cl)c4)c(SC(C)C)s3)c2C(=O)O)c1	21
CC(=O)Nc1ccc(-c2c(C)nn(-c3nc(-c4ccc(Cl)c(Cl)c4)c(SC(C)C)s3)c2C(=O)O)cc1	139
Cc1cc(C)cc(-c2c(C)nn(-c3nc(-c4ccc(Cl)c(Cl)c4)c(SC(C)C)s3)c2C(=O)O)c1	2.7
COC(=O)c1c(Cc2ccccc2[N+](=O)[O-])c(C)nn1-c1nc(-c2ccc(Cl)c(Cl)c2)c(SC(C)C)s1	93
Cc1nn(-c2nc(-c3ccc(Cl)c(Cl)c3)c(SC(C)C)s2)c(C(=O)O)c1-c1cccc(Cl)c1C	5.1
Cc1nn(-c2nc(-c3ccc(Cl)c(Cl)c3)c(SC(C)C)s2)c(C(=O)O)c1-c1ccc(Cl)cc1	2.5
Cc1nn(-c2nc(-c3ccc(Cl)c(Cl)c3)c(SC(C)C)s2)c(C(=O)O)c1-c1ccncc1	5.9
Cc1ccccc1-c1c(C)nn(-c2nc(-c3ccc(Cl)c(Cl)c3)c(SC(C)C)s2)c1C(=O)O	5.5
Cc1nn(-c2nc(-c3ccc(Cl)c(Cl)c3)c(SC(C)C)s2)c(C(=O)O)c1-c1ccccc1	3 to 3.4
COC(=O)c1c(Cc2ccccc2[N+](=O)[O-])c(C)nn1-c1nc(-c2ccc(Cl)c(Cl)c2)cs1	377
Cc1cc(Cl)cc(-c2c(C)nn(-c3nc(-c4ccc(Cl)c(Cl)c4)c(SC(C)C)s3)c2C(=O)O)c1	0.663
Cc1nn(-c2nc(-c3ccc(Cl)c(Cl)c3)c(SC(C)C)s2)c(C(=O)O)c1-c1cc(C#N)cc(C(F)(F)F)c1	3.6
COc1cc(Cl)cc(-c2c(C)nn(-c3nc(-c4ccc(Cl)c(Cl)c4)c(SC(C)C)s3)c2C(=O)O)c1	0.76
Cc1nn(-c2nc(-c3ccc(Cl)c(Cl)c3)c(SC(C)C)s2)c(C(=O)O)c1-c1cccnc1	12
Cc1cccc(-c2c(C)nn(-c3nc(-c4ccc(Cl)c(Cl)c4)c(SC(C)C)s3)c2C(=O)O)c1	17
Cc1nn(-c2nc(-c3ccc(Cl)c(Cl)c3)c(SC(C)C)s2)c(C(=O)O)c1Cc1ccccc1[N+](=O)[O-]	20
COc1cccc(-c2c(C)nn(-c3nc(-c4ccc(Cl)c(Cl)c4)c(SC(C)C)s3)c2C(=O)O)c1	14

Same assay, conditions: bjab

Compound	EC50
Cc1nn(-c2nc(-c3ccc4nccn4c3)c(SC(C)C)s2)c(C(=O)O)c1-c1cc(Cl)cc(Cl)c1	Not Active
Cc1nn(-c2nc(-c3cccnc3)c(SC(C)C)s2)c(C(=O)O)c1-c1cc(Cl)cc(Cl)c1	Not Active
